Tests used:
Format in all cases: functional
Staphylococcus aureus [1] = experiment: Effect on growth in Staphylococcus aureus MN8 at 1.00 mM after 24 hrs (reference value: 100%)
Procedure, shortened: (§1)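 Test-tube growth assay: 10 ml growth medium (brain heart infusion with 10% fetal bovine serum, MgCl2, L-glutamine) inoculated to 5 × 10^6 CFU/ml from a 24 h 37°C preculture. Compound diluted in medium, or dissolved in methanol with methanol-matched controls. After 24 h at 37°C with 5% CO2, OD600 and viable counts read. Growth given as % of CFU/ml of untreated controls in the same experiment.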

Staphylococcus aureus [2] = experiment: Effect on growth in Staphylococcus aureus MN8 at 2.00 mM after 24 hrs (reference value: 100%); procedure, shortened: as §1
Staphylococcus aureus [3] = experiment: Effect on growth in Staphylococcus aureus FRI-1187 at 3.00 mM after 24 hrs (reference value: 100%); procedure, shortened: as §1
Staphylococcus aureus [4] = experiment: Effect on growth in Staphylococcus aureus FRI-1187 at 1.50 mM after 24 hrs (reference value: 100%); procedure, shortened: as §1
Staphylococcus aureus [5] = experiment: microbe, parasite or virus in culture; settings: 24 h
Staphylococcus aureus [6] = experiment: microbe, parasite or virus in culture; settings: 24 h; remark: listed apart in the source
Staphylococcus aureus [7] = experiment: microbe, parasite or virus in culture; settings: 24 h; remark: listed apart in the source
Staphylococcus aureus [8] = experiment: microbe, parasite or virus in culture; settings: 24 h; remark: listed apart in the source
Staphylococcus aureus [9] = experiment: microbe, parasite or virus in culture; settings: 24 h; remark: listed apart in the source
Staphylococcus aureus [10] = experiment: microbe, parasite or virus in culture; settings: 26 h
Staphylococcus aureus [11] = experiment: microbe, parasite or virus in culture; settings: 28 h
Staphylococcus aureus [12] = experiment: microbe, parasite or virus in culture; settings: 26 h; remark: listed apart in the source
Staphylococcus aureus [13] = experiment: microbe, parasite or virus in culture; settings: 32 h
Staphylococcus aureus [14] = experiment: microbe, parasite or virus in culture; settings: 32 h; remark: listed apart in the source
Staphylococcus aureus [15] = experiment: microbe, parasite or virus in culture; settings: 32 h; remark: listed apart in the source
Staphylococcus aureus [16] = experiment: Effect on growth in Staphylococcus aureus MN8 at 0.75 mM after 24 hrs (reference value: 100%); procedure, shortened: as §1
Staphylococcus aureus [17] = experiment: microbe, parasite or virus in culture; settings: 24 h; remark: listed apart in the source
Staphylococcus aureus [18] = experiment: Effect on growth in Staphylococcus aureus MN8 at 6.40 mM after 24 hrs (reference value: 100%); procedure, shortened: as §1
Staphylococcus aureus [19] = experiment: Effect on growth in Staphylococcus aureus MN8 at 3.20 mM after 24 hrs (reference value: 100%); procedure, shortened: as §1
Staphylococcus aureus [20] = experiment: microbe, parasite or virus in culture; settings: 24 h; remark: listed apart in the source
Staphylococcus aureus [21] = experiment: microbe, parasite or virus in culture; settings: 24 h; remark: listed apart in the source
Staphylococcus aureus [22] = experiment: Effect on growth in Staphylococcus aureus MN8 at 0.10 % after 24 hrs (reference value: 100%); procedure, shortened: as §1
Staphylococcus aureus [23] = test system: Staphylococcus aureus
Staphylococcus aureus [24] = experiment: Effect on growth in Staphylococcus aureus MN8 at 75.00 mM after 24 hrs (reference value: 100%); procedure, shortened: as §1
Staphylococcus aureus [25] = experiment: microbe, parasite or virus in culture; settings: 24 h; remark: listed apart in the source
Staphylococcus aureus [26] = experiment: Effect on growth in Staphylococcus aureus MN8 at 0.50 % after 24 hrs (reference value: 100%); procedure, shortened: as §1
Staphylococcus aureus [27] = test system: Staphylococcus aureus; remark: listed apart in the source
Staphylococcus aureus [28] = experiment: microbe, parasite or virus in culture; settings: 24 h; remark: listed apart in the source
Staphylococcus aureus [29] = experiment: Effect on growth in Staphylococcus aureus MN8 at 6.50 mM after 24 hrs (reference value: 100%); procedure, shortened: as §1
Staphylococcus aureus [30] = experiment: Effect on growth in Staphylococcus aureus MN8 at 0.65 mM after 24 hrs (reference value: 100%); procedure, shortened: as §1
Staphylococcus aureus [31] = experiment: microbe, parasite or virus in culture; settings: 24 h; remark: listed apart in the source
Staphylococcus aureus [32] = experiment: microbe, parasite or virus in culture; settings: 24 h; remark: listed apart in the source
Staphylococcus aureus [33] = experiment: Effect on growth in Staphylococcus aureus MN8 at 37.50 mM after 24 hrs (reference value: 100%); procedure, shortened: as §1
Staphylococcus aureus [34] = experiment: Effect on growth in Staphylococcus aureus MN8 at 7.50 mM after 24 hrs (reference value: 100%); procedure, shortened: as §1
Staphylococcus aureus [35] = experiment: microbe, parasite or virus in culture; settings: 24 h; remark: listed apart in the source
Staphylococcus aureus [36] = experiment: microbe, parasite or virus in culture; settings: 24 h; remark: listed apart in the source
Staphylococcus aureus [37] = experiment: Effect on growth in Staphylococcus aureus MN8 at 0.67 mM after 24 hrs (reference value: 100%); procedure, shortened: as §1
Staphylococcus aureus [38] = experiment: microbe, parasite or virus in culture; settings: 24 h; remark: listed apart in the source
Staphylococcus aureus [39] = experiment: Effect on growth in Staphylococcus aureus MN8 at 0.05 mM after 24 hrs (reference value: 100%); procedure, shortened: as §1
Staphylococcus aureus [40] = experiment: Effect on growth in Staphylococcus aureus MN8 at 0.01 mM after 24 hrs (reference value: 100%); procedure, shortened: as §1
Staphylococcus aureus [41] = experiment: Effect on growth in Staphylococcus aureus FRI-1187 at 0.50 mM after 24 hrs (reference value: 100%); procedure, shortened: as §1
Staphylococcus aureus [42] = experiment: Effect on growth in Staphylococcus aureus FRI-1187 at 0.05 mM after 24 hrs (reference value: 100%); procedure, shortened: as §1
Staphylococcus aureus [43] = experiment: microbe, parasite or virus in culture; settings: 24 h; remark: listed apart in the source
Staphylococcus aureus [44] = experiment: microbe, parasite or virus in culture; settings: 24 h; remark: listed apart in the source

Oc1c(Cl)cc(Cl)c(Cl)c1Cc1c(O)c(Cl)cc(Cl)c1Cl [HEXACHLOROPHENE]
Activity (Staphylococcus aureus [1]): 143.81%
Activity (Staphylococcus aureus [2]): 123.7%
Activity (Staphylococcus aureus [3]): 35.2%
Activity (Staphylococcus aureus [4]): 75%
inhibition at 1000 µM (Staphylococcus aureus [5]): 48.1%
inhibition at 2000 µM (Staphylococcus aureus [6]): 19.6%
inhibition at 3000 µM (Staphylococcus aureus [7]): 63.5%
inhibition at 1500 µM (Staphylococcus aureus [8]): 74.3%

CCCCCCCCCCCCOCCOCCOCCOCCO [LAURETH 4]
inhibition at 10000 µM (Staphylococcus aureus [9]): 0.2%
inhibition at 2000 µM (Staphylococcus aureus [10]): 1.7%
inhibition at 10000 µM (Staphylococcus aureus [11]): 2.9%
inhibition at 20000 µM (Staphylococcus aureus [12]): 1.5%
inhibition at 2000 µM (Staphylococcus aureus [13]): 0.1%
inhibition at 10000 µM (Staphylococcus aureus [14]): 0%
inhibition at 20000 µM (Staphylococcus aureus [15]): 0%

C=CC(C)(O)CCC=C(C)C (stereo unspecified) [LINALOOL]
Activity (Staphylococcus aureus [16]): 121.6%
inhibition at 750 µM (Staphylococcus aureus [17]): 12.2%

CC1CCC(C(C)C)C(O)C1 (stereo unspecified) [MENTHOL]
Activity (Staphylococcus aureus [18]): 32.2%
Activity (Staphylococcus aureus [19]): 119.5%
inhibition at 6400 µM (Staphylococcus aureus [20]): 1.8%
inhibition at 3200 µM (Staphylococcus aureus [21]): 24.4%

COC(=O)c1ccc(O)cc1 [METHYLPARABEN]
Activity (Staphylococcus aureus [22]): 21.4%
inhibition (INH) (Staphylococcus aureus [23]): 20.7%

C=CC(=C)CCC=C(C)C [MYRCENE]
Activity (Staphylococcus aureus [16]): 110.8%
Activity (Staphylococcus aureus [24]): 76.5%
inhibition at 750 µM (Staphylococcus aureus [17]): 60.3%
inhibition at 75000 µM (Staphylococcus aureus [25]): 75.2%

OCCOc1ccccc1 [PHENOXYETHANOL]
Activity (Staphylococcus aureus [26]): 32.3%
Activity (Staphylococcus aureus [22]): 54.3%
inhibition (INH) (Staphylococcus aureus [27]): 25.1%
inhibition (INH) (Staphylococcus aureus [23]): 42.3%

NC(=O)c1ccccc1O [SALICYLAMIDE]
Activity (Staphylococcus aureus [26]): 14.5%
Activity (Staphylococcus aureus [22]): 61.5%
inhibition (INH) (Staphylococcus aureus [27]): 11.3%
inhibition (INH) (Staphylococcus aureus [23]): 49.2%

O=C(O)c1ccccc1O [SALICYLIC ACID]
Activity (Staphylococcus aureus [22]): 31%
inhibition (INH) (Staphylococcus aureus [23]): 26.3%

CCCCCCCCCCCCN(CCC(=O)O)CCC(=O)O [SODIUM LAURIMINODIPROPIONIC ACID]
inhibition at 2200 µM (Staphylococcus aureus [28]): 1%

CC1=CCC(O)(C(C)C)CC1 (stereo unspecified) [TERPINEOL]
Activity (Staphylococcus aureus [29]): 90.5%
Activity (Staphylococcus aureus [30]): 112.7%
inhibition at 6500 µM (Staphylococcus aureus [31]): 12.4%
inhibition at 650 µM (Staphylococcus aureus [32]): 82.3%

CC1(O)CCC(C(C)(C)O)CC1 (stereo unspecified) [TERPIN]
Activity (Staphylococcus aureus [33]): 118.7%
Activity (Staphylococcus aureus [34]): 124.7%
inhibition at 37500 µM (Staphylococcus aureus [35]): 23.8%
inhibition at 7500 µM (Staphylococcus aureus [36]): 77.9%

Cc1ccc(C(C)C)c(O)c1 [THYMOL]
Activity (Staphylococcus aureus [37]): 99%
inhibition at 670 µM (Staphylococcus aureus [38]): 37.4%

Oc1cc(Cl)ccc1Oc1ccc(Cl)cc1Cl [TRICLOSAN]
Activity (Staphylococcus aureus [39]): 0%
Activity (Staphylococcus aureus [40]): 5.6%
Activity (Staphylococcus aureus [41]): 35.5%
Activity (Staphylococcus aureus [42]): 136.4%
inhibition at 500 µM (Staphylococcus aureus [43]): 3.7%
inhibition at 50 µM (Staphylococcus aureus [44]): 9.9%

COc1cc(C(=O)O)ccc1O [VANILLIC ACID]
Activity (Staphylococcus aureus [22]): 24.5%
inhibition (INH) (Staphylococcus aureus [23]): 38.5%
